We go through three compounds from ChEMBL document CHEMBL2057084, “Discovery of benzylisothioureas as potent divalent metal transporter 1 (DMT1) inhibitors” (Bioorg Med Chem Lett, 2012).

Data set [1] has as its system Rattus norvegicus. In words: Inhibition of intestinal iron uptake in acute weanling rat model of iron hyperabsorption assessed as decrease of serum iron level at 25 mg/kg, po administered after 1 hr post iron challenge. Format: functional, organism-based. On the set-up: dose 25 mg/kg. In short, it runs like this:
(§1)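 Anemic conscious rats ([…], serum iron <50 µg/dL); test article dosed po in 5% DMSO, 10% EtOH, 30% PEG400, 35% propylene glycol, 20% water; 1 h later oral challenge of 1 mg/kg Fe2+ as ferrous sulfate; serum iron measured 1 h after challenge; 8 animals per group, mean ± SEM; one-way ANOVA with Dunnett's test versus vehicle group.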

The subject of data set [2] is Rattus norvegicus. In words: Inhibition of intestinal iron uptake in acute weanling rat model of iron hyperabsorption assessed as decrease of serum iron level at 50 mg/kg, po administered after 1 hr post iron challenge. Format: functional, organism-based. On the set-up: dose 50 mg/kg. In short, it runs like this:
as §1

Data set [3] in a line: Inhibition of human DMT1B-IRE expressed in CHO cells assessed as blockage of ferrous influx after 20 mins by calcein fluorescence quenching method. The format is cell-based. In short, it runs like this: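 Calcein fluorescence quench assay for DMT1 (conditions detailed in supplementary data); IC50s are the average of at least two independent determinations.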
Data set [4] is described as follows: Apparent permeability across basolateral to apical side in human Caco2 cells. The format is ADME, cell-based. The settings on record: Caco-2. In a few lines: (§2)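 Caco-2 cell monolayers; apparent permeability measured in both directions (apical→basolateral and basolateral→apical); […].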
(Caco-2 cells form a polarised layer with tight junctions and transporters.)

In data set [5] the test system is Rattus norvegicus. In words: Inhibition of intestinal iron uptake in po dosed acute weanling rat model of iron hyperabsorption assessed as decrease of serum iron level administered after 1 hr post iron challenge. The format is functional, organism-based. In a few lines:
as §1

The subject of data set [6] is Rattus norvegicus. In words: Toxicity in acute weanling rat model at 25 to 50 mg/kg, po. The format is organism-based. On the set-up: dose 25-50 mg/kg, route oral. The settings on record: in vivo. In a few lines: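 Rats in the acute iron hyperabsorption study (anemic, conscious) dosed po at 25 or 50 mg/kg in 5% DMSO, 10% EtOH, 30% PEG400, 35% propylene glycol, 20% water; clinical observations recorded during the study.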

Data set [7] in a line: Apparent permeability across apical to basolateral side in human Caco2 cells. Format: ADME, cell-based. To be noted: Caco-2. In short, it runs like this: as §2
The target in data set [8] is T1, Natural resistance-associated macrophage protein 1 (Homo sapiens, UniProt P49279).
T1 sequence (P49279 whole entry): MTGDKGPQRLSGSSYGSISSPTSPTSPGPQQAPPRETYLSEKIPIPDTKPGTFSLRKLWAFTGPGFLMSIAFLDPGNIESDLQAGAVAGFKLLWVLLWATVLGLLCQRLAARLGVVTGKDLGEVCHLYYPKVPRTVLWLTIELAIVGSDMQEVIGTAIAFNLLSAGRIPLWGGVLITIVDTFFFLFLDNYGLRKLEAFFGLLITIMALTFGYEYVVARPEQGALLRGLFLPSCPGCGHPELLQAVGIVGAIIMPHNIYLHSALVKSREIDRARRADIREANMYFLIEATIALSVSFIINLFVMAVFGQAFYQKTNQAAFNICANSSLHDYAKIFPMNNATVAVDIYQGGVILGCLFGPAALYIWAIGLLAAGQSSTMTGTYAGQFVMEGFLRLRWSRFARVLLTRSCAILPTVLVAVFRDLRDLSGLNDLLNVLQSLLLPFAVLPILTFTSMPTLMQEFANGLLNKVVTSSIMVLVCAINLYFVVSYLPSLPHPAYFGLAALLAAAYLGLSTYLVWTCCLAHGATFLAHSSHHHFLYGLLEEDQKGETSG
In words: Inhibition of NRAMP1 expressed in CHO cells. The format is cell-based.

For data set [9], the system named is Rattus norvegicus. In words: Inhibition of intestinal iron uptake in acute weanling rat model of iron hyperabsorption assessed as decrease of serum iron level at 50 mg/kg, po administered after 1 hr post iron challenge relative to control. The format is functional. In a few lines: as §1

Usually IC50 stands for the concentration at which inhibition is half-maximal. Broadly, the Papp B→A is the apparent permeability from the basolateral to the apical side of a cell layer. The Papp A→B is the apparent permeability from the apical to the basolateral side of a cell layer.

Each structure is given as a SMILES string. The source made the active and inactive calls. No cut-off for these calls is given here.

For the compound `Br.N=C(N)SCc1cc(F)ccc1Sc1ccc([N+](=O)[O-])cc1CSC(=N)N`, the inhibition entry in [1] and in data set [2] was “Active” each time. In addition, the IC50 is 80 nM in data set [3] and over 10000 nM in data set [8]. In addition, the basolateral-to-apical permeability (Papp B→A) in [4] turned out to be 0.2 ×10⁻⁶ cm/s. In addition, the inhibition entry in data set [5] was “Dose-dependent effect”. In [6], the Activity entry was “Non-toxic”. In data set [7], the Papp A→B was 0.1 ×10⁻⁶ cm/s.

On to `Br.N=C(N)SCc1ccccc1Oc1ccccc1CSC(=N)N`, for which the inhibition result in [1] and in data set [2] was “Active” in each case. Besides, the IC50 in [3] was 340 nM; in data set [8], over 10000 nM. The Papp B→A in [4] amounted to 0.2 ×10⁻⁶ cm/s. Besides, in data set [9], the “fold change (FC)” value is listed as 8. Besides, in data set [5], the inhibition result is “Dose-dependent effect”. Besides, the Activity entry in data set [6] was “Non-toxic”. In data set [7], the Papp A→B is 0.1 ×10⁻⁶ cm/s.

With `Br.N=C(N)SCc1ccccc1Sc1ccccc1CSC(=N)N`, in data set [2], the inhibition result is “Active”. Besides, the IC50 in data set [3] is 180 nM; in data set [8], over 10000 nM. Also, in data set [4], the Papp B→A turned out to be 1.4 ×10⁻⁶ cm/s. In addition, the inhibition entry in data set [5] was “Dose-dependent effect”. The Activity result in data set [6] was “Non-toxic”. Moreover, the Papp A→B in data set [7] was found to be 0.1 ×10⁻⁶ cm/s.
